From article PMC2800230 (Nucleic Acids Research, 2009)
“Also recorded” adds a separate entry of the source. Blank lines part the entries; values can stand above or below the molecule they belong to. The star is where a group is joined. Biotin = O=C1N[C@H]2[C@H](CS[C@H]2CCCCC(=O)*)N1; Ahx = NCCCCCC(=O)O

Experiments:
RAD51 = details: in contrast to BRC4; ref [20],[21],[39]; cited from earlier work
[1] = test system: mCherry-RAD51 RAD51^LL-EE; experiment: Bio-BRC4 pull-down from DT40 whole-cell extract: mCherry-RAD51^LL-EE; type: binding, human; details: lysates of untreated DT40 cells also expressing HsRAD51^Tet off; western blot
How it was run: (§1)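 Lysates from untreated Rad51−/− DT40 cells (no doxycycline) expressing mCherry-tagged wild-type or mutant human RAD51 alongside wild-type HsRAD51Tet off were incubated with BRC4 peptide. The peptide carried an N-terminal biotin on a 6-aminohexanoic acid spacer and a C-terminal amide, was HPLC-purified to 95%, and was bound to streptavidin-coated magnetic beads. Captured RAD51 species were detected by SDS–PAGE and immunoblotting.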

mCherry-RAD51^WT = experiment: Bio-BRC4 pull-down from DT40 whole-cell extract: mCherry-RAD51^WT; type: binding, human; details: lysates of untreated DT40 cells; streptavidin magnetic beads; western blot
How it was run: as §1

[2] = test system: mCherry-RAD51 RAD51^LLRR-EEAA; experiment: Bio-BRC4 pull-down from DT40 whole-cell extract: mCherry-RAD51^LLRR-EEAA; type: binding, human; details: lysates of untreated DT40 cells also expressing HsRAD51^Tet off; western blot
How it was run: as §1

RAD51-dsDNA filament = experiment: EMSA of RAD51 nucleoprotein filament formation on dsDNA; type: biochemical, human; details: RAD51 2 µM, result in words
How it was run: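 Untagged RAD51 (2 µM) was pre-incubated with BRC peptides at stated µM concentrations for 10 min on ice. Complexes were resolved on 0.5% agarose in TAE (50 mA, 4 h, 4°C) and phosphorimaged.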

BRC4–RAD51 interaction = type: binding, human; details: competitive ELISA; comparison in words
How it was run: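 Solid-phase BRC4 peptide was bound by recombinant full-length human RAD51 in solution. The RAD51 was thrombin-cleaved overnight at 22°C from GST-RAD51 expressed in E. coli BL21, then dialysed into PBS. Wild-type or mutant biotinylated BRC peptides were added as soluble competitors. Absorbance is given as mean percentage (SEM) of triplicates, normalised to the positive control without soluble inhibitor.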

RAD51 R250A = RAD51 R250A (Homo sapiens, UniProt Q06609 1-339, R250A); experiment: streptavidin-bead pull-down
RAD51 (WT) = target: T1, RAD51 (WT) (Homo sapiens, UniProt Q06609 1-339); experiment: streptavidin-bead pull-down
T1 chain: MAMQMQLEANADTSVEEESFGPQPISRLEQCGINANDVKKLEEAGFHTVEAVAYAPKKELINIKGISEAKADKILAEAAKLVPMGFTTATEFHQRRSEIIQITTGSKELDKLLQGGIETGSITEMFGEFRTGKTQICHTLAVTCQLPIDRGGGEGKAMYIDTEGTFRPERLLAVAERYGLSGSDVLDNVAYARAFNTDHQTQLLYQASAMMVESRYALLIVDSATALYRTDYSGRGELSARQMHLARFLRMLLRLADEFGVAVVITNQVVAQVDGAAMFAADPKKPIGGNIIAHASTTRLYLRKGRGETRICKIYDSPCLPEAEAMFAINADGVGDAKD

[3] = target: T2, Recombinant full-length RAD51, cleaved from GST-RAD51 (human, UniProt Q06609 1-339); experiment: ELISA
T2 sequence (looked up): T1 chain

[4] = target: T3, Untagged recombinant RAD51 (human, UniProt Q06609 1-339); experiment: native gel or EMSA
T3 sequence (looked up): T1 chain

Molecule: IENSALAFYTSCSRKTSVSQTSLLEAKKWLREGIF [BRC5]
affinity for RAD51 among the human BRC repeats (RAD51): lowest affinity

Molecule: KEPTLLGFHTASGKKVKIAKESLDKVKNLFDEKEQ [BRC4]
pull-down of mCherry-RAD51^LL-EE by Bio-BRC4 [1]: defective in binding to Bio-BRC4 | pull-down of mCherry-RAD51^WT by Bio-BRC4 (mCherry-RAD51^WT): can also be pulled-down by Bio-BRC4 | pull-down of mCherry-RAD51^LLRR-EEAA by Bio-BRC4 [2]: defective in binding to Bio-BRC4 | inhibition of complex (filament) formation at higher concentrations (RAD51-dsDNA filament): filament formation is prevented

Molecule: KEPTLLGFHTASGKKVKVSQTSLLEAKKWLREGIF [BRC^45]
inhibition of complex (filament) formation at higher concentrations (RAD51-dsDNA filament): inhibits complex formation when present in higher amounts | permissive (super-shift) and inhibitory behaviours in the EMSA (RAD51-dsDNA filament): exhibits both behaviours; also recorded: Concentration dependent super-shift and subsequent inhibition of filament formation | potency at competing the BRC4–RAD51 interaction relative to another peptide (BRC4–RAD51 interaction): more potent than BRC4

B1: 60-mer ssDNA (ssDNA)
DNA: TACTGCCATTCTGTATCGCTTATCGAGTAGTTACCTGCCTAGCATTGCCACTCATAGCCT
binding result (RAD51 R250A): binds | binding result (RAD51 (WT)): binds

B2: 60-mer dsDNA (dsDNA)
DNA 1: B1 DNA
DNA 2: AGGCTATGAGTGGCAATGCTAGGCAGGTAACTACTCGATAAGCGATACAGAATGGCAGTA
binding result (RAD51 R250A): binds | binding result (RAD51 (WT)): binds

binding result [3]: binds
B3: BRC4 peptide (human BRCA2 BRC repeat 4, 35-mer) (peptide)
peptide: KEPTLLGFHTASGKKVKIAKESLDKVKNLFDEKEQ
modifications: N-terminal biotin attached through a 6-aminohexanoic acid spacer; C-terminal amide

binding result [4]: binds | binding result [3]: binds
B4: BRC^45 chimaeric peptide (N-terminal 17 residues of BRC4 and C-terminal 18 residues of BRC5) (peptide)
peptide: {Biotin-Ahx}-KEPTLLGFHTASGKKVKVSQTSLLEAKKWLREGIF-NH2
SMILES: CC[C@H](C)[C@H](NC(=O)CNC(=O)[C@H](CCC(=O)O)NC(=O)[C@H](CCCNC(=N)N)NC(=O)[C@H](CC(C)C)NC(=O)[C@H](Cc1c[nH]c2ccccc12)NC(=O)[C@H](CCCCN)NC(=O)[C@H](CCCCN)NC(=O)[C@H](C)NC(=O)[C@H](CCC(=O)O)NC(=O)[C@H](CC(C)C)NC(=O)[C@H](CC(C)C)NC(=O)[C@H](CO)NC(=O)[C@@H](NC(=O)[C@H](CCC(N)=O)NC(=O)[C@H](CO)NC(=O)[C@@H](NC(=O)[C@H](CCCCN)NC(=O)[C@@H](NC(=O)[C@H](CCCCN)NC(=O)[C@H](CCCCN)NC(=O)CNC(=O)[C@H](CO)NC(=O)[C@H](C)NC(=O)[C@@H](NC(=O)[C@H](Cc1c[nH]cn1)NC(=O)[C@H](Cc1ccccc1)NC(=O)CNC(=O)[C@H](CC(C)C)NC(=O)[C@H](CC(C)C)NC(=O)[C@@H](NC(=O)[C@@H]1CCCN1C(=O)[C@H](CCC(=O)O)NC(=O)[C@H](CCCCN)NC(=O)CCCCCNC(=O)CCCC[C@@H]1SC[C@@H]2NC(=O)N[C@@H]21)[C@@H](C)O)[C@@H](C)O)C(C)C)C(C)C)[C@@H](C)O)C(=O)N[C@@H](Cc1ccccc1)C(N)=O
